High-throughput results: PubChem BioAssay, The Scripps Research Institute Molecular Screening Center
This is a sample that favours compounds with a hit; in the whole collection about 2.4% have one here.
NPY Y2 blocker: NPY-Y2 (human) receptor antagonism. inhibition, % at 2.7 µM. actives 0.99% (n = 140,000). P49146. NPY-Y2 expressing cells, antagonist mode; in the data active = inhibition above about 17%
Target sequence (P49146 whole entry, looked up): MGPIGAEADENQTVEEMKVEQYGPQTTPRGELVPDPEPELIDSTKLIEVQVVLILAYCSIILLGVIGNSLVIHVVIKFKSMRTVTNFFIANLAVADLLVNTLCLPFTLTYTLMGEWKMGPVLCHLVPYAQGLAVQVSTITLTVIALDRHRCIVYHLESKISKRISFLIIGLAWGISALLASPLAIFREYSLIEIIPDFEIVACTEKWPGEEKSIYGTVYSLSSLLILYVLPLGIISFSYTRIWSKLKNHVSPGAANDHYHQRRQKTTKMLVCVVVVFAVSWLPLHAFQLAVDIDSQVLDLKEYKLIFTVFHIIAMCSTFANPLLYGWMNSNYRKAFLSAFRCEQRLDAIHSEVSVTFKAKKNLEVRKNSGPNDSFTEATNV
S1P4 ag: agonists of human S1P4 receptor. S1P4-expressing cell line, agonist reporter assay. activation, % at 4.98 µM. actives 0.35% (n = 220,000). AID 1509; in the data active = activation above about 11%
NPY Y1 blocker: antagonists of human neuropeptide Y receptor Y1 | P25929 | inhibition, % at 3.6 µM | HEK293-CNG Y1 cells, membrane potential fluorescence; NPY at EC95, then isoproterenol | actives 1% (n = 200,000);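 active = inhibition above the campaign mean inhibition of all tested compounds plus 3 SD, cut at about 20% in these data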
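Material: Y1- and CNG-channel-expressing HEK293 cells / Probe or stimulus: NPY 25 nM then isoproterenol 1 µM plus Ro 20-1724 25 µM / Doses: 3.6 µM single dose, DMSO 0.4% / Schedule: compound incubation 1 h at room temperature, readout 45 min post-stimulation / Signal: membrane potential fluorescence / Benchmarks: isoproterenol-only wells as full block versus NPY-plus-isoproterenol wells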
NPY-Y2 PAM-ag: human NPY-Y2 potentiation or agonism, primary screen; P49146; cells expressing NPY-Y2, potentiator/agonist read-out; activation, % at 3.6 µM; actives 0.45% (n = 220,000); AID 1359; in the data active = activation above about 27%;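 note: cells stimulated with NPY near EC25 plus isoproterenol at EC100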
S1P4 antag: human S1P4 receptor antagonism; O95977; S1P4-expressing cells, antagonist mode, reporter read-out; inhibition, % at 4.98 µM; actives 0.26% (n = 220,000); in the data active = inhibition above about 29%
NPY1 pot ag: potentiators or agonists of human neuropeptide Y receptor Y1; P25929; NPY-Y1 expressing cells, potentiator/agonist activation; actives 0.37% (n = 220,000); activation, % at 3.6 µM; AID 1304; in the data active = activation above about 33%, passing the limit was not always enough;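 note: cells stimulated with NPY at EC10 then isoproterenol at EC100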
S1P4 antag conf: confirmation of human S1P4 receptor antagonists. inhibition, % at 4.98 µM. actives 71% (n = 520). S1P4-expressing cell line, antagonist mode, reporter read-out. shares compounds with S1P4 antag; in the data active = inhibition above about 30%
S1P1 antag: blocks human S1P1, counter-screen for S1P4 antagonists; inhibition, % at 4.98 µM; actives 37% (n = 520); AID 1564; shares compounds with S1P4 antag; cell-based S1P1 antagonist counterscreen, inhibition; in the data active = inhibition above about 40%;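 note: receptor stimulated with S1P near its EC80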
Of the large screens only hits and unclear results are named; the others gave an inactive call (follow-up assays come after a bar, where shown); ! = a repeat was not active.

O=S(=O)(Nc1cccc2ncccc12)c1cccs1	S1P4 antag 54 | S1P4 antag conf 106 | S1P1 antag 91
COc1cc2c3nnc(-c4ccc(F)cc4)c-3cn(Cc3ccccc3)c2cc1OC	S1P4 antag 41 | S1P4 antag conf 85 | S1P1 antag 120
CN(C)S(=O)(=O)c1ccc2c(c1)nc(CCC(=O)O)n2C	none (no result: NPY Y2 blocker)
COCCOC(=O)C1=C(C)N=C2SCCC(=O)N2C1c1ccc(OC(=O)c2ccco2)cc1 (configuration not stated)	S1P4 antag 35 | S1P4 antag conf 54 | S1P1 antag 52
O=C(Cn1cnc2c(nnn2-c2ccccc2)c1=O)NCc1ccc(F)cc1	none (no result: NPY Y2 blocker)
Cc1cc([N+](=O)[O-])nn1CCCC(=O)NCc1ccc(F)cc1	none (no result: NPY Y2 blocker)
S=C1Cc2ccccc2N1	S1P4 antag 35 (no result: NPY Y2 blocker, NPY Y1 blocker) | S1P4 antag conf 110 | S1P1 antag 44
Cc1ccc(Cn2c(=O)n(Cc3ccco3)c(=O)c3ccccc32)cc1	none
CC(C)(C)C(=O)Cn1ncc(Br)c(Br)c1=O	S1P4 antag 64 (no result: NPY Y2 blocker) | S1P4 antag conf 93 | S1P1 antag inactive
CN(C(=O)c1cccc(COc2ccc(Cl)cc2Cl)c1)c1ccccc1	none
Cc1cc(C)n(-c2nnc(C)n2/N=C/c2ccco2)n1	none
O=C(Nc1ccccn1)c1cccs1	none
CCOC(=O)c1c(NC(=O)C2C3C=CC(C3)C2C(=O)O)sc2c1CCC(CC)C2 (configuration not stated)	none
O=C(/C=C/c1ccc([N+](=O)[O-])s1)N1CCCCC1	none (no result: NPY Y2 blocker)
O=C(Nc1cccc(Cl)c1)Nc1nccs1	S1P4 antag 35! | S1P4 antag conf inactive | S1P1 antag inactive
CCN(CC)CCCN=Cc1c(O)n(Cc2ccccc2)c(=O)c2ccccc12	none
N#Cc1cn(CCOc2ccccc2F)c2ccccc12	S1P4 antag 37 | S1P4 antag conf inactive | S1P1 antag inactive
COc1ccc(CCNC(=O)c2ccccc2NC(=O)c2ccco2)cc1OC	S1P4 antag 30 | S1P4 antag conf inactive | S1P1 antag inactive
CCOC(=O)c1sc(NC(=O)/C=C/c2c(F)cccc2Cl)nc1C	none
c1ccc(-c2nnc(CN3CCN(C(c4ccccc4)c4ccccc4)CC3)o2)cc1	S1P4 antag 68 (no result: NPY Y2 blocker) | S1P4 antag conf inactive | S1P1 antag inactive
COc1ccccc1-c1cc(C(=O)Nc2c(F)cc(F)cc2Br)no1	S1P4 antag 41 | S1P4 antag conf 42 | S1P1 antag inactive
COc1cc(/C=N/NC(=O)CCOc2ccccc2C)cc(Br)c1O	none (no result: NPY Y2 blocker)
Cc1ccccc1NC(=O)/C(C#N)=C\c1cn(CC(=O)O)c2ccccc12	none (no result: NPY Y2 blocker)
O=C(NC1CCCC1)C(c1cccs1)N(Cc1ccco1)C(=O)Cn1nnc(-c2cccs2)n1 (configuration not stated)	none
CC(=O)Nc1ccc(OC(=O)c2ccc(Br)c([N+](=O)[O-])c2)cc1	S1P4 antag 48 (no result: NPY Y2 blocker) | S1P4 antag conf 68 | S1P1 antag inactive
O=C(/C=C/c1cc(Br)ccc1O)c1ccco1	S1P4 antag 55 (no result: NPY Y2 blocker, NPY Y1 blocker) | S1P4 antag conf 103 | S1P1 antag 56
COc1ccc(OC)c2c1C(=O)C(Cl)=C(Cl)C2=O	S1P4 antag 56 (no result: NPY Y2 blocker, NPY Y1 blocker) | S1P4 antag conf 107 | S1P1 antag 74
N#C/C(=N\Nc1ccc(F)cc1)C(=O)C1CC1	none (no result: NPY Y2 blocker, NPY Y1 blocker)
Cc1ccc2[nH]c(=O)c(-c3noc(-c4ccncc4)n3)cc2c1	none
COc1ccc(-c2noc(CNC(=O)Nc3ccc(F)cc3)n2)cc1	none (no result: NPY Y2 blocker)
CC(CC(=O)Nc1ncc([N+](=O)[O-])s1)c1ccccc1 (configuration not stated)	none (no result: NPY Y2 blocker)
COc1ccccc1NC(=O)c1cccc(S(=O)(=O)N2CCOCC2)c1	none
Cc1cc(C(=O)Cn2ncc(Cl)c(Cl)c2=O)c(C)n1CC(F)(F)F	S1P4 antag 90 | S1P4 antag conf 105 | S1P1 antag 65
O=C(CCCCCN1C(=O)c2cccc3cccc(c23)C1=O)N1CCOCC1	none
Fc1ccc(N/N=C2/CCSc3sccc32)c(F)c1	none (no result: NPY Y2 blocker, NPY Y1 blocker)
O=C(Nc1c(F)cc(F)cc1Br)c1cc(-c2ccco2)on1	none
O=C(CCCn1cnc([N+](=O)[O-])n1)Nc1cccc2ccccc12	S1P4 antag 112 (no result: NPY Y2 blocker) | S1P4 antag conf inactive | S1P1 antag inactive
O=C(Nc1cccc(-c2nc3ccccc3s2)c1)c1cc(-n2cnnc2)ccc1Cl	S1P4 antag 31 | S1P4 antag conf inactive | S1P1 antag inactive
Nc1cc(=O)[nH]c(=S)n1-c1cccc(C(F)(F)F)c1	none
CN(c1ccccc1)c1ccc(/C=C/[N+](=O)[O-])cc1	S1P4 antag 55 | S1P4 antag conf 119 | S1P1 antag 66
COc1ccccc1-c1cc(C(F)(F)F)nc(S(C)(=O)=O)n1	S1P4 antag 68 | S1P4 antag conf 86 | S1P1 antag inactive
O=C(CN1CCCCC1)Nc1cccc(Br)c1	none
N#C/C(=N\Nc1ccccc1)C(N)=S	none (no result: NPY Y2 blocker, NPY Y1 blocker)
Cc1onc(-c2ccccc2)c1C(=O)Nc1nnc(-c2ccncc2)s1	S1P4 antag 51 | S1P4 antag conf 63 | S1P1 antag inactive
Nc1ccc2c(C(F)(F)F)cc(=O)oc2c1	S1P4 antag 46 | S1P4 antag conf 45 | S1P1 antag inactive
Cc1ccc(C)c(C(=O)Cn2ncc(Cl)c(Cl)c2=O)c1	S1P4 antag 67 | S1P4 antag conf 116 | S1P1 antag 59
Cc1[nH]c2ccc(Cl)cc2c(=O)c1CN1CCCC1	none (no result: NPY Y2 blocker)
O=C1NCCN1CCNS(=O)(=O)c1ccc(F)cc1	none
COCCNc1ncnc2c1cnn2-c1ccc(Cl)cc1	S1P4 antag 33 | S1P4 antag conf inactive | S1P1 antag inactive
COc1ccc(CCNC(=O)C2CCN(Cc3nc(-c4cccc(Cl)c4)oc3C)CC2)cc1OC	S1P4 antag 30 | S1P4 antag conf inactive | S1P1 antag inactive
O=C(NC(C(=O)N/N=C/c1cccnc1)c1n[nH]c(=O)c2ccccc12)c1ccccc1 (configuration not stated)	none (no result: NPY Y2 blocker, NPY Y1 blocker)
CN1/C(=C/C(=O)c2nc(S(C)(=O)=O)ncc2Cl)C(C)(C)c2ccccc21	S1P4 antag 65 | S1P4 antag conf 111 | S1P1 antag inactive
O=C(N/N=C/C(Br)=C/c1ccccc1)c1n[nH]c2c1CCC2	S1P4 antag 32 | S1P4 antag conf 46 | S1P1 antag 82
CCC(C)(C(=O)NC1CCCC1)N(Cc1cccs1)C(C)=O (configuration not stated)	none
COc1ccc(-c2[nH]nc3c2C(c2ccoc2)C(C#N)=C(N)O3)cc1 (configuration not stated)	none
Nc1cccc2[nH]c(C(F)(F)F)nc12	none (no result: NPY Y2 blocker)
